# Compound activity as filed in PubChem BioAssay.
# Sampled rows, rich in hits. Any-hit rate of the full collection: about 3.7%.
# KCNK9 inh-1: inhibitors of human KCNK9 two-pore domain potassium channel; Q9NPC2; B-score at 10 µM; AID 488922; hit rate 1.2% among 310,000; HEK293 KCNK9, FluxOR thallium flux fluorescence; stronger effect = lower value;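 active = ratio B-score over 3 SD below the library mean, with starting fluorescence within 5 SD of its mean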;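 note: negative B-score means less thallium flux so channel inhibition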
# hERG rescue: hERG (human) protection from proarrhythmic block | hit rate 0.51% among 310,000 | activation (rescue from dofetilide block), less the hit threshold, % at 10 µM | Q12809 | CHO-hERG, FluxOR thallium flux, dofetilide IC70 present | AID 1511;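 active = activation above the mean of controls blocked by dofetilide plus 5 SD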;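 note: thallium influx through hERG after potassium depolarization seen as dye fluorescence rise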
# KCNQ1 act: potentiators or activators of human KCNQ1 potassium channel; P51787; CHO-K1 KCNQ1, thallium flux FluxOR fluorescence; stronger effect = higher value; B-score at 10 µM; hit rate 0.35% among 310,000; AID 2648;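 active = fluorescence ratio B-score, a plate-corrected score, at least three library SD, with initial intensity B-score within 5 SD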
# Target sequence (P51787 whole entry, looked up): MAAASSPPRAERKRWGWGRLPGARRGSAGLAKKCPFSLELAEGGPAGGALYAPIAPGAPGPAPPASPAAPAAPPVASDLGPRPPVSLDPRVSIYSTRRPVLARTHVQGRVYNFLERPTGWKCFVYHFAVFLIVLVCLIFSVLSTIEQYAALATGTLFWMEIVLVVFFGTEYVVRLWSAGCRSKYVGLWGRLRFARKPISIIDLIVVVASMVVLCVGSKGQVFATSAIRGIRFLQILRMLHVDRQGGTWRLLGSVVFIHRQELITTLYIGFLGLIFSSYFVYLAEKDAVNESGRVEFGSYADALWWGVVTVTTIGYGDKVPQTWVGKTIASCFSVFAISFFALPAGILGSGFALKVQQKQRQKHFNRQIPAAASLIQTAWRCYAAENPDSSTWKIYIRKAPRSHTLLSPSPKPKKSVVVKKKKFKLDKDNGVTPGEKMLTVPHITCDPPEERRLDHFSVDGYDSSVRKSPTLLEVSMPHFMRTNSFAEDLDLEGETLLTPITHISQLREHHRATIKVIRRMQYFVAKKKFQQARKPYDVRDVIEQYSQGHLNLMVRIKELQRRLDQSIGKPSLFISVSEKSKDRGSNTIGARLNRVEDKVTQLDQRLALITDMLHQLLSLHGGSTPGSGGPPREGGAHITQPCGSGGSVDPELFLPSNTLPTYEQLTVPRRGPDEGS
#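 Assay system: CHO-K1 cells stably expressing KCNQ1; Medium: assay buffer with matched DMSO; Also added: K+/Tl+ depolarizing stimulus; Dosing: single dose; Timing: dye 90 min, compound 20 min, room temperature; Measured by: kinetic FluxOR thallium fluorescence, 10-s 1-Hz baseline, 110-s post-stimulus read; Read-out: peak-minus-minimum fluorescence over initial fluorescence, negative-control normalized, B-scored.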
# KCNK3 block: human KCNK3 channel inhibition, primary screen | hit rate 0.84% among 340,000 | CHO-KCNK3 thallium flux, FluxOR fluorescence; stronger effect = lower value | B-score at 10 µM | AID 602410 | O14649;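 active = B-score under library mean minus 4 SD, starting fluorescence ratio at most library mean plus 5 SD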;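 note: more negative B-score means stronger inhibition of thallium flux through KCNK3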
# Kir21 inh: Kir2.1 (mouse) channel inhibition; P35561; HEK293-Kir2.1, FluxOR thallium flux fluorescence; stronger effect = lower value; B-score at 10 µM; hit rate 0.85% among 310,000; AID 1672;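 active = fluorescence ratio B-score at or below minus 3 SD of library scores, with starting-brightness B-score within 2 SD, cut at about -4.2 in these data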;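 note: channel flux triggered by added potassium and thallium sulfate stimulus; B-score of peak minus minimum fluorescence over baseline after thallium stimulus; more negative B-score means stronger Kir2.1 block with less thallium influx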
# KCNQ1 block: inhibitors of human KCNQ1 potassium channel; B-score at 10 µM; P51787; AID 2642; hit rate 1.3% among 310,000; CHO-K1 KCNQ1, FluxOR thallium flux fluorescence; stronger effect = higher value;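 active = compounds whose thallium flux B-score, printed positive for inhibition, exceeds three library SD while starting fluorescence stays within three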;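 note: channel opened by potassium depolarization with thallium stimulus after 20 min compound exposure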
# hERG inh: counter-screen for Kir2.1 inhibitors: effect on human hERG; hit rate 20% among 320; inhibition, % at 10 µM; hERG-expressing cells, thallium flux; shares compounds with Kir21 inh;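 note: host cells are CHO cells stably expressing hERG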
# KCNK9 inh-2: selectivity of Kir2.1 inhibitors: effect on human KCNK9; shares compounds with Kir21 inh; KCNK9-expressing cells, ion flux inhibition; inhibition, % at 10 µM; hit rate 5% among 320; AID 2329
# Kir2-1 patch inh: blocks mouse Kir2.1 current in automated electrophysiology; shares compounds with Kir21 inh; Kir2.1 cells, automated patch-clamp current inhibition; inhibition, % at 25 µM; hit rate 71% among 320
# Active calls of the source: *; i = inactive; . = no result shown. Unless noted, the rule behind the calls is not given here.
SMILES,KCNK9 inh-1,hERG rescue,KCNQ1 act,KCNK3 block,Kir21 inh,KCNQ1 block,hERG inh,KCNK9 inh-2,Kir2-1 patch inh
CCOc1cccc(CNCc2cccnc2)c1OCc1ccccc1,i,-1,i,i,-7.5*,i,i,i,40%*
Cc1ccc(C)c(Cn2c3ccccc3c3cnn(CC(=O)NCCCN4CCCCC4)c(=O)c32)c1,i,-15,i,i,-6.2*,i,i,i,i
NC(=O)c1cc(Br)cc(C2CCCCC2)c1O,i,-1,i,i,-0.23,i,.,.,.
CC(=O)c1cccc(NC(=O)c2ccc(N(Cc3ccccc3)S(C)(=O)=O)cc2)c1,i,-13,i,i,-0.67,i,.,.,.
COc1ccc(CCNC(=O)C(C)SCc2ccccc2)cc1 (stereo unspecified),i,-10,i,i,-7.5*,i,i,i,56%*
CC(C)(C)c1ccc(OCCCCCCN2CCNCC2)cc1,i,-16,i,i,-0.23,i,.,.,.
Cn1cc(C(=O)NS(=O)(=O)Nc2ccc(Br)cc2)c2ccccc21,i,-13,i,i,-0.2,i,.,.,.
OC(CNCCc1ccccc1)c1ccccc1 (stereo unspecified),i,-1,i,i,-9.7*,i,i,i,50%*
CSc1ccc(CNCC(O)c2ccccc2)cc1 (stereo unspecified),i,-6,i,i,-6.2*,i,i,i,54%*
O=C(c1cc(COc2ccc3c(c2)CCCC3)on1)N1CCCC1,i,-6,i,i,4.1,i,i,i,i
COc1ccc(Oc2c(-c3ccc(O)cc3O)n[nH]c2C)cc1,i,-10,i,i,-5.7*,i,i,i,0.2%*
CCN(CC(=O)Nc1cc(S(=O)(=O)N2CCOCC2)ccc1Cl)Cc1ccccc1,.,.,.,i,.,.,.,.,.
Fc1ccc(N2CCN(Cc3c[nH]c4ccccc34)CC2)cc1,i,-11,i,.,-7.9*,i,56%*,i,40%*
NC(=O)C1=C[C@@H](C2CCCCC2)C[C@@H](OCc2ccc(CO)cc2)O1,i,-10,i,i,-7.7*,i,i,i,26%*
Cc1cc(N/N=C/c2ccc(Cl)cc2)nc(NCc2ccccc2)n1,i,-3,i,i,1.2,i,.,.,.
CC(CCc1ccccc1)NC(=O)CC(C)c1ccccc1 (stereo unspecified),i,-5,i,i,-8*,i,i,i,38%*
COC(=O)c1cc([N+](=O)[O-])c(-n2cncn2)c([N+](=O)[O-])c1,i,-16,i,i,-7.7*,i,i,i,i
c1ccc(-c2ccccc2OCCOCCN2CCc3ccccc3C2)cc1,i,-16,i,i,-8.3*,i,66%*,i,39%*
Cc1c(Cl)c([N+](=O)[O-])nn1CCCC(=O)Nc1cc(Oc2ccccc2)cc([N+](=O)[O-])c1,i,-2,i,i,-0.05,i,.,.,.
CC(NS(=O)(=O)c1ccc(Br)cc1)c1ccccc1 (stereo unspecified),i,-8,i,i,-6*,i,i,i,54%*
COc1cccc(OC)c1C(=O)Nc1ccc(N2CCCC2)cc1,i,-5,i,i,3,i,i,i,i
CCC(=O)N1CCN(c2ccc(NC(=O)c3cc4ccccc4o3)cc2Cl)CC1,i,-17,i,i,0.36,i,.,.,.
Brc1ccc(-c2noc(CCc3ccccc3)n2)o1,i,-9,i,i,1,i,.,.,.
O=C(Cn1cnc([N+](=O)[O-])c1)c1ccc(F)cc1,i,-7,i,i,-0.71,i,.,.,.
C=CCNCc1cccn1-c1sc2c(c1C#N)CCCC2,i,-8,i,i,-2.1,i,.,.,.
SMILES,KCNK9 inh-1,hERG rescue,KCNQ1 act,KCNK3 block,Kir21 inh,KCNQ1 block,hERG inh,KCNK9 inh-2,Kir2-1 patch inh
C=CCNCCCCOc1c(Cl)cc(C)cc1Br,i,-14,i,i,-9.3*,i,i,i,48%*
CC(OC(=O)c1cccs1)C(=O)NC1CCCCC1C (stereo unspecified),.,.,.,i,.,.,.,.,.
O=C(CN1CCN(Cc2ccc(Cl)cc2)CC1)N1CCc2ccccc21,i,-5,i,i,-9.5*,i,i,i,16%*
CN(C)CC#CCOC(c1ccccc1)c1ccccc1,i,0,i,i,-6.3*,i,i,i,45%*
COc1ccc(CNCCC(c2ccc(OC(C)C)cc2)c2ccccc2OC)cc1OC (stereo unspecified),i,-16,i,i,-3.3,i,.,.,.
Cn1c(=O)c(C(=O)NCc2ccccc2)c(O)c2ccccc21,i,1,i,i,1.2,i,.,.,.
CCCOc1cccc(C(=O)NCCNC(=O)c2ccco2)c1,i,-9,i,i,0.02,i,.,.,.
COC(=O)[C@H](Cc1ccccc1)NC(=O)NCCc1ccccc1F,i,-11,i,i,0.02,i,.,.,.
CCOc1ccc(C2CC(=O)NC2=O)cc1 (stereo unspecified),i,-6,i,i,0.56,i,.,.,.
CCOc1nc(C)cc(C)c1S(=O)(=O)c1cccc(Cl)c1,i,-3,i,i,-8.2*,i,i,i,36%*
Cc1ccc(CNCC(O)(c2ccccc2)c2ccccc2)cc1,i,-10,i,i,-9.2*,i,i,i,i
Cc1cc(NC(=O)CSCC(=O)OC(C)C(=O)c2cc(C)c(C)cc2C)no1 (stereo unspecified),i,-9,i,i,-6.3*,i,i,i,18%*
Cc1ccc(C(=O)N(Cc2nc(-c3ccc(C)cc3)no2)C(C)C)cc1,i,-6,i,i,-0.09,i,.,.,.
O=C1C(Cc2c[nH]c3ccccc23)NC(=S)N1Cc1ccccc1 (stereo unspecified),i,-12,i,i,-6.4*,i,i,i,12%*
COc1cccc(C(C)NC(=S)NCc2ccc(F)cc2)c1 (stereo unspecified),i,-15,i,i,-6.8*,i,i,31%*,43%*
CCCN(C(=O)c1c(CC)noc1C)c1c(N)n(Cc2ccccc2)c(=O)[nH]c1=O,i,-12,i,i,-1.4,i,.,.,.
